We go through four compounds from ChEMBL document CHEMBL1255484, “In vitro activity of ACH-702, a new isothiazoloquinolone, against Nocardia brasiliensis compared with econazole and the carbapenems imipenem and meropenem alone or in combination with clavulanic acid” (Antimicrob Agents Chemother, 2010).

What is called MIC50 is the lowest concentration that inhibits either 50% of growth or 50% of the strains tested, depending on the study. By MIC90 is commonly meant an inhibitory concentration at the 90% level, which refers to growth in some studies and to a panel of isolates in others. By Tmax is commonly meant the time at which the peak concentration occurs.

For data set [1], the system named is Nocardia brasiliensis. Description: Antibacterial activity against Nocardia brasiliensis isolated from actinomycetoma patient by broth dilution method. The data set is classed as functional. The method in brief:
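CLSI M24-A broth microdilution on 30 N. brasiliensis isolates from human actinomycetoma, including HUJEG-1, identified biochemically and by 16S rRNA gene fragment sequencing. Ground colonies were suspended to 0.5 McFarland in cation-adjusted Mueller-Hinton broth, giving 1 × 10^4 to 5 × 10^4 CFU per well, and added to serial drug dilutions. Incubation was 3 days at 35°C. MIC is the lowest concentration giving total growth inhibition; MIC50/MIC90 are reported.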
Background: Dilution methods test growth across graded concentrations, often in twofold steps.

For data set [2], the system named is Nocardia brasiliensis. Description: Antibacterial activity against Nocardia brasiliensis isolated from actinomycetoma patient by broth dilution method in presence of clavulanic acid. In kind it is functional. An outline of the steps:
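Same CLSI M24-A broth microdilution: 30 human actinomycetoma N. brasiliensis isolates, cation-adjusted Mueller-Hinton broth, inoculum 1 × 10^4 to 5 × 10^4 CFU per well, 3 days at 35°C. Clavulanic acid at 0.25 μg/ml was added with each carbapenem dilution. Drug-free growth well; E. coli ATCC 25922 and S. aureus ATCC 29213 as external controls. MIC is total growth inhibition.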

For a further data set, the system named is Mus musculus. Description: Plasma concentration in mouse at 3.3 mg/kg, po. In kind it is ADME, organism-based. More on the design: dose 3.3 mg/kg, route oral. The settings on record: in vivo.
Data set [3] can be described thus: Tmax in mouse plasma at 3.3 mg/kg, po. The data set is classed as ADME, organism-based. More on the design: dose 3.3 mg/kg, route oral.

Converted amounts (≈) assume the structure as drawn. Bounds are passed on as bounds.

On to `COc1c(N2CC[C@@H](C(C)(C)N)C2)c(F)cc2c(=O)c3c(=O)[nH]sc3n(C3CC3)c12`, for which, in the data set on Nocardia brasiliensis [1], the MIC50 stood at 0.125 µg/mL (≈ 0.289 µM) and the MIC90 stood at 0.5 µg/mL (≈ 1.16 µM).
Turning to `C[C@@H](O)[C@H]1C(=O)N2C(C(=O)O)=C(S[C@@H]3CN[C@H](C(=O)N(C)C)C3)[C@H](C)[C@H]12` [MEROPENEM], in the data set on Nocardia brasiliensis [1], the MIC50 was determined as 2 µg/mL (≈ 5.22 µM) and the MIC90 turned out to be 8 µg/mL (≈ 20.9 µM). Also, in the data set with Nocardia brasiliensis [2], the MIC50 is 2 µg/mL and the MIC90 was 8 µg/mL.
In the data set on Nocardia brasiliensis [1], `C[C@@H](O)[C@H]1C(=O)N2C(C(=O)O)=C(SCCNC=N)C[C@H]12` [IMIPENEM ANHYDROUS] registered an MIC50 of 64 µg/mL (≈ 214 µM) and an MIC90 above 64 µg/mL. In the data set on Nocardia brasiliensis [2], the MIC50 amounted to 64 µg/mL and the MIC90 was above 64 µg/mL.
Consider `Clc1ccc(COC(Cn2ccnc2)c2ccc(Cl)cc2Cl)cc1` (centres undefined) [ECONAZOLE], for which the Cp in the data set with Mus musculus stood at 230 ng/mL. In addition, in the data set on Nocardia brasiliensis [1], the MIC50 worked out at 2 µg/mL (≈ 5.24 µM) and the MIC90 was found to be 4 µg/mL (≈ 10.5 µM). The time of peak concentration (Tmax) in data set [3] was 1 h.
